# According to paper PMC12506886 (RSC Advances, 2025):
# Where two headings read alike, the source gives them in different places.
# Legend:
# [1] = tested on: A549 (human lung cancer) cells; test: MTT antiproliferative assay, A549 cells; assay type: cell-based; conditions: read-out: IC50 A549
# How it was run: (§1)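 Cancer cells were grown in RPMI 1640 with 10% FBS and 1% penicillin–streptomycin at 37 °C in humidified CO2. They were harvested with trypsin/EDTA and seeded at 8 × 10^3 cells per well. Cells were exposed to a concentration series in triplicate, with untreated wells as controls, for 72 h. MTT was then added for 4 h at 37 °C and formazan dissolved in DMSO (10 min, 37 °C, dark). Absorbance was read at 490 nm. IC50 is mean ± SD of 3–4 independent experiments.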
# [2] = tested on: SW480 (human colon cancer) cells; test: MTT antiproliferative assay, SW480 cells; assay type: cell-based; conditions: read-out: IC50 SW480
# How it was run: as §1
# [3] = tested on: MRC-5 (human fetal lung fibroblast cells); test: MTT cytotoxicity assay, MRC-5 normal cells; assay type: cell-based; conditions: MRC5, 72 h, read-out: IC50 MRC-5
# How it was run: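 Human fetal lung fibroblasts were harvested with trypsin/EDTA and seeded at 8 × 10^3 cells per well. They were treated in triplicate with a concentration series for 72 h, with untreated wells as controls. MTT was added for 4 h at 37 °C and formazan dissolved in DMSO. Absorbance was read at 490 nm. IC50 is mean ± SD of three independent replicates.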
# A549 cells [4] = conditions: read-out: IC50 (A549); cited from earlier work
# A549 cells [5] = test: Cell cycle analysis by PI staining and flow cytometry; assay type: cell-based, human; conditions: A549, 16.1 μM
# How it was run: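 A549 cells (5 × 10^4) were pre-cultured for 16 h in high-glucose DMEM, then treated with 16.1 μM test compound for 24 h and 48 h. Cells were harvested with 0.25% trypsin, washed in PBS, and stained with propidium iodide plus 1 U RNase A. DNA content was measured by flow cytometry. Values are mean ± SD of three independent experiments, compared with control by one-way ANOVA and Tukey's test.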
# A549 cells [6] = test: Annexin V-FITC/PI apoptosis assay by flow cytometry; assay type: cell-based, human; conditions: A549, 16.1 μM
# How it was run: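 A549 cells (1 × 10^5) were pre-cultured for 16 h, then exposed to 16.1 μM test compound for 24 h and 48 h. Cells were washed with PBS and 1× binding buffer, then stained with Annexin V-FITC for 15 min. After a further wash, PI was added in binding buffer and apoptosis rates were read by flow cytometry. Values are mean ± SD of three independent experiments, compared with untreated controls by one-way ANOVA and Tukey's test.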
# [7] = MTT, 72 h, mean ± SD of 3–4 independent replicates
"IC50 ([1]; Homo sapiens, A549, 72 h) [µM]","IC50 ([2]; Homo sapiens, SW480, 72 h) [µM]",Compound,further results
> 200,> 200,"COc1cc(-c2nc3ccccc3n2Cc2cn(CC(=O)Nc3ccc(Br)cc3)nn2)cc(OC)c1OC [Compound 9d, N-(4-Bromophenyl)-2-(4-((2-(3,4,5-trimethoxyphenyl)-1H-benzo[d]imidazol-1-yl)methyl)-1H-1,2,3-triazol-1-yl)acetamide]",–
31.5 ± 4.2,64.5 ± 3.3,"COc1cc(-c2nc3ccccc3n2Cc2cn(CC(=O)Nc3ccc(Cl)cc3Cl)nn2)cc(OC)c1OC [Compound 9g, N-(2,4-Dichlorophenyl)-2-(4-((2-(3,4,5-trimethoxyphenyl)-1H-benzo[d]imidazol-1-yl)methyl)-1H-1,2,3-triazol-1-yl)acetamide]",–
114 ± 5,158 ± 7.8,"COc1cc(-c2nc3ccccc3n2Cc2cn(CC(=O)Nc3ccccc3)nn2)cc(OC)c1OC [Compound 9b, N-Phenyl-2-(4-((2-(3,4,5-trimethoxyphenyl)-1H-benzo[d]imidazol-1-yl)methyl)-1H-1,2,3-triazol-1-yl)acetamide]",–
48.9 ± 2.2,62.4 ± 3.7,"COc1cc(-c2nc3ccccc3n2Cc2cn(CC(=O)Nc3ccccc3F)nn2)cc(OC)c1OC [Compound 9o, N-(2-Fluorophenyl)-2-(4-((2-(3,4,5-trimethoxyphenyl)-1H-benzo[d]imidazol-1-yl)methyl)-1H-1,2,3-triazol-1-yl)acetamide]",–
50.3 ± 6.7,65.3 ± 1,"CCc1ccc(NC(=O)Cn2cc(Cn3c(-c4cc(OC)c(OC)c(OC)c4)nc4ccccc43)nn2)cc1 [Compound 9l, N-(4-Ethylphenyl)-2-(4-((2-(3,4,5-trimethoxyphenyl)-1H-benzo[d]imidazol-1-yl)methyl)-1H-1,2,3-triazol-1-yl)acetamide]",–
20.3 ± 2,34.3 ± 3.1,"COc1cc(-c2nc3ccccc3n2Cc2cn(CC(=O)Nc3cccc(Cl)c3)nn2)cc(OC)c1OC [Compound 9n, N-(3-Chlorophenyl)-2-(4-((2-(3,4,5-trimethoxyphenyl)-1H-benzo[d]imidazol-1-yl)methyl)-1H-1,2,3-triazol-1-yl)acetamide]",IC50 [3]: 124.2 ± 0.4 µM
57.6 ± 5.7,68.1 ± 2.2,"COc1ccc(NC(=O)Cn2cc(Cn3c(-c4cc(OC)c(OC)c(OC)c4)nc4ccccc43)nn2)cc1 [Compound 9j, N-(4-Methoxyphenyl)-2-(4-((2-(3,4,5-trimethoxyphenyl)-1H-benzo[d]imidazol-1-yl)methyl)-1H-1,2,3-triazol-1-yl)acetamide]",–
–,–,"N-(2-Nitrophenyl)-2-(4-((2-(3,4,5-trimethoxyphenyl)-1H-benzo[d]imidazol-1-yl)methyl)-1H-1,2,3-triazol-1-yl)acetamide [Compound 9c]","IC50 [1, 7]: 23.5 ± 3.6 µM; IC50 [2, 7]: 22.5 ± 3.9 µM"
37.9 ± 0.14,53.5 ± 6.4,"COc1cc(-c2nc3ccccc3n2Cc2cn(CC(=O)Nc3cccc(C)c3C)nn2)cc(OC)c1OC [Compound 9k, N-(2,3-Dimethylphenyl)-2-(4-((2-(3,4,5-trimethoxyphenyl)-1H-benzo[d]imidazol-1-yl)methyl)-1H-1,2,3-triazol-1-yl)acetamide]",–
–,–,"COc1cc(-c2nc3ccc(C)cc3[nH]2)cc(OC)c1OC [Compound I, 6-methyl-2-(3,4,5-trimethoxyphenyl)-1H-benzo[d]imidazole]",IC50 (A549 cells [4]): 39.4 µM
22.2 ± 4,30.4 ± 3.6,"COc1cc(-c2nc3ccccc3n2Cc2cn(CC(=O)Nc3ccccc3Cl)nn2)cc(OC)c1OC [Compound 9e, N-(2-Chlorophenyl)-2-(4-((2-(3,4,5-trimethoxyphenyl)-1H-benzo[d]imidazol-1-yl)methyl)-1H-1,2,3-triazol-1-yl)acetamide]",IC50 [3]: 105 ± 7.1 µM
67.4 ± 3.4,77.2 ± 3.2,"COc1cc(-c2nc3ccccc3n2Cc2cn(CC(=O)Nc3ccc(C)cc3)nn2)cc(OC)c1OC [Compound 9a, N-(p-Tolyl)-2-(4-((2-(3,4,5-trimethoxyphenyl)-1H-benzo[d]imidazol-1-yl)methyl)-1H-1,2,3-triazol-1-yl)acetamide]",–
32.5 ± 4.2,43.8 ± 2.5,"COc1cc(-c2nc3ccccc3n2Cc2cn(CC(=O)Nc3ccccc3[N+](=O)[O-])nn2)cc(OC)c1OC [Compound 9h, N-(2-Nitrophenyl)-2-(4-((2-(3,4,5-trimethoxyphenyl)-1H-benzo[d]imidazol-1-yl)methyl)-1H-1,2,3-triazol-1-yl)acetamide]",–
0.46 ± 0.02,0.59 ± 0.07,"COc1cccc2c1C(=O)c1c(O)c3c(c(O)c1C2=O)C[C@@](O)(C(=O)CO)C[C@@H]3O[C@H]1C[C@H](N)[C@H](O)[C@H](C)O1 [Doxorubicin, reference compound]",IC50 [3]: 0.39 ± 0.06 µM
47.9 ± 2.7,72.3 ± 5.3,"COc1cc(-c2nc3ccccc3n2Cc2cn(CC(=O)NCc3ccccc3)nn2)cc(OC)c1OC [Compound 9m, N-Benzyl-2-(4-((2-(3,4,5-trimethoxyphenyl)-1H-benzo[d]imidazol-1-yl)methyl)-1H-1,2,3-triazol-1-yl)acetamide]",–
–,–,"N.N.[Cl][Pt][Cl] [Cisplatin, reference compound]","IC50 [1, 7]: 7.4 ± 1.6 µM"
29.3 ± 6.6,51.5 ± 4.6,"COc1cc(-c2nc3ccccc3n2Cc2cn(CC(=O)Nc3ccc(C)cc3C)nn2)cc(OC)c1OC [Compound 9i, N-(2,4-Dimethylphenyl)-2-(4-((2-(3,4,5-trimethoxyphenyl)-1H-benzo[d]imidazol-1-yl)methyl)-1H-1,2,3-triazol-1-yl)acetamide]",–
16.1 ± 1.1,19.7 ± 2.7,"COc1ccc(NC(=O)Cn2cc(Cn3c(-c4cc(OC)c(OC)c(OC)c4)nc4ccccc43)nn2)c(OC)c1 [Compound 9f, N-(2,4-Dimethoxyphenyl)-2-(4-((2-(3,4,5-trimethoxyphenyl)-1H-benzo[d]imidazol-1-yl)methyl)-1H-1,2,3-triazol-1-yl)acetamide]","IC50 [3]: 121 ± 6.7 µM; changes in the number of cells in the cell cycle phases compared to control (A549 cells [5]; 24 h): not significant; number of cells in the G2/M phase (A549 cells [5]; 48 h, non-significant decrease): 12.05%; number of cells in the S phase (A549 cells [5]; 48 h, p < 0.001 vs control): 33.04%; number of cells in the G0/G1 phase (A549 cells [5]; 48 h, p < 0.01 vs control): 54.91%; rate of early apoptosis (Q3) (A549 cells [6]; 24 h): 3.79%; rate of late apoptosis (Q2) (A549 cells [6]; 24 h): 1.63%; rate of early apoptosis (Q3) (A549 cells [6]; 48 h): 12.2%; rate of late apoptosis (Q2) (A549 cells [6]; 48 h): 4.01%"
